The source made the active and inactive calls. No cut-off for these calls is given here.
Assays:
Rattus norvegicus [1] = test: Estrogenic activity in uterus of ovariectomized Sprague-Dawley rat assessed as increase in uterus weight at 0.1 mg/kg, iv administered three times per week for 4 weeks on the first, second, and fifth days; assay type: functional, organism-based; set-up: dose 0.1 mg/kg
In short: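 Female SD rats, 7 weeks old on arrival, were housed 4 weeks, weight-matched into groups, and bilaterally ovariectomized, with sham-operated controls. Conjugate was given iv at 0.1 mg/kg the day after surgery in 1% carboxymethyl cellulose plus 1% citrate buffer. Uterine weight was the read-out.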

Rattus norvegicus [2] = test: Estrogenic activity in bone of ovariectomized Sprague-Dawley rat assessed as increase in bone mass at 0.1 mg/kg, iv administered three times per week for 4 weeks on the first, second, and fifth days; assay type: functional, organism-based; set-up: dose 0.1 mg/kg
In short: (§1)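 Female SD rats, 7 weeks old on arrival, were housed 4 weeks and assigned to groups matched for mean body weight. All except sham controls were bilaterally ovariectomized. The next day they received conjugate at 0.1 mg/kg iv in 1% carboxymethyl cellulose plus 1% citrate buffer. Bone effect was read as secondary-spongiosa bone volume of the left tibia and ash weight of the right femur.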

Rattus norvegicus [3] = test: Bisphosphonate activity in ovariectomized Sprague-Dawley rat assessed as suppression of Ca2+ ion release from bone at 0.1 mg/kg, iv administered three times per week for 4 weeks on the first, second, and fifth days; assay type: functional, organism-based; set-up: dose 0.1 mg/kg
In short: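 In rats, bisphosphonate activity was measured as suppression of PTHrp-induced Ca2+ ion release from bone.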

[4] = molecular target: T1, Estrogen receptor (Rattus norvegicus) (UniProt P06211); test: Ratio of binding affinity of compound to estradiol at rat uterus estrogen receptor by competitive binding assay
T1 sequence (whole entry): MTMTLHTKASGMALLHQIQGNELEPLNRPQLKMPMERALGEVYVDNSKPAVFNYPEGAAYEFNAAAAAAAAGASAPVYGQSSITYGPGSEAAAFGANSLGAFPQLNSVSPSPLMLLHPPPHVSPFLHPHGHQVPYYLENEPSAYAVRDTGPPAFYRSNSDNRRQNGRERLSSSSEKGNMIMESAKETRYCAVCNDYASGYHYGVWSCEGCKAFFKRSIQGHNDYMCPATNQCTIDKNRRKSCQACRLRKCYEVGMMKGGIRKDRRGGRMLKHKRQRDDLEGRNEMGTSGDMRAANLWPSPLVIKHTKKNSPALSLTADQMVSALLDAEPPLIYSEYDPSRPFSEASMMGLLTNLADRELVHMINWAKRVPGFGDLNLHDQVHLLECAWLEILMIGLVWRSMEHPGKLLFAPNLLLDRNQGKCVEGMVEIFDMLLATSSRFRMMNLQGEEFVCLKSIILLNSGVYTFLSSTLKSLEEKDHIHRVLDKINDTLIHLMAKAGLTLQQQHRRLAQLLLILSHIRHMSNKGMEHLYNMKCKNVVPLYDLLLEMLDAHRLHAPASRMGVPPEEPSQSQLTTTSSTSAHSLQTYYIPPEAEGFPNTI

Rattus norvegicus [5] = test: Estrogenic activity in bone of ovariectomized Sprague-Dawley rat assessed as increase in bone mass at 0.1 mg/kg, iv administered three times per week for 4 weeks on the first, second, and fifth days co-administered with antiestrogen fulvaestrant; assay type: functional, organism-based; set-up: dose 0.1 mg/kg; in short: as §1

SMILES | Activity (Rattus norvegicus [1]) | also measured
C[C@]12CC[C@@H]3c4ccc(O)cc4CC[C@H]3[C@@H]1CC[C@@H]2OC(=O)CC(=O)NC(P(=O)(O)O)P(=O)(O)O | inactive | 
CC(C)(C(=O)NC(P(=O)(O)O)P(=O)(O)O)C(=O)O[C@H]1CC[C@H]2[C@@H]3CCc4cc(O)ccc4[C@H]3CC[C@]12C | inactive | 
C[C@]12CC[C@@H]3c4ccc(O)cc4CC[C@H]3[C@@H]1CC[C@@H]2O | Active | Activity (Rattus norvegicus [2]): Active
C[C@]12CC[C@@H]3c4ccc(OC(=O)CC(=O)NC(P(=O)(O)O)P(=O)(O)O)cc4CC[C@H]3[C@@H]1CC[C@@H]2O | inactive | 
C[C@]12CC[C@@H]3c4ccc(OC(=O)NCCC(=O)NC(P(=O)(O)O)P(=O)(O)O)cc4CC[C@H]3[C@@H]1CC[C@@H]2O | inactive | Activity (Rattus norvegicus [2]): Active; Activity (Rattus norvegicus [3]): inactive; Ratio [4]: 2000; Activity (Rattus norvegicus [5]): inactive
C[C@]12CC[C@@H]3c4ccc(O)cc4CC[C@H]3[C@@H]1CC[C@@H]2OC(=O)c1ccccc1C(=O)NC(P(=O)(O)O)P(=O)(O)O | inactive | 
C[C@]12CC[C@@H]3c4ccc(O)cc4CC[C@H]3[C@@H]1CC[C@@H]2OC(=O)CCNC(=O)NC(P(=O)(O)O)P(=O)(O)O | inactive | 

— ChEMBL document CHEMBL1156856, “Design, synthesis, and biological evaluation of novel estradiol-bisphosphonate conjugates as bone-specific estrogens” (Bioorg Med Chem, 2010)
